Experimental data as given in ChEMBL document CHEMBL4007508, “Discovery and Pre-Clinical Characterization of Third-Generation 4-H Heteroaryldihydropyrimidine (HAP) Analogues as Hepatitis B Virus (HBV) Capsid Inhibitors” (J Med Chem, 2017).
pEC50: −log10 of the molar value. In brackets after ≈: the same amount, converted by molar mass.

What was measured:
[1] = test system: Hepatitis B virus; assay: Antiviral activity against HBV infected in human HepG2(2.2.15) cells assessed as decrease in HBV genome replication after 5 days by qPCR method; type: functional, cell-based; conditions: HepG2 2.2.15, 120 h
Procedure, shortened: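 HepG2.2.15 cells (stable HBV genome, Hep G2-derived; DMEM-F12, 10% FBS, penicillin/streptomycin, 0.5 mg/mL G418) seeded 3 × 10^4/well, incubated overnight at 37 °C. Compounds serially half-log diluted in DMSO, then in medium; final DMSO 0.5%. HBV DNA extracted and quantified by qPCR.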

[2] = Cytotoxicity against HBV infected human HepDE19 cells assessed as decrease in cell viability after 5 days by CCK8 assay; type: cell-based
Procedure, shortened: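 Tetracycline-inducible HBV HepDE19 cells seeded 5 × 10^3/well and treated with compounds. After 5 days, viability read by CCK-8 (2 h, 37 °C; absorbance 450 and 630 nm).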

[3] = Selectivity index, ratio of CC50 for HBV infected human HepDE19 cells to EC50 for HBV infected in human HepG2(2.2.15) cells
Procedure, shortened: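 Selectivity index calculated as CC50 (HepDE19, CCK-8 viability after 5 days) divided by EC50 (HBV DNA reduction in HepG2.2.15 cells, qPCR).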

[4] = Solubility of compound in phosphate buffer at pH 6.5 after one night incubation by HPLC-UV method; type: physicochemical

SMILES	pEC50 [1]	solubility [4] [µg/mL]	CC50 at 120 h [2] [nM]	Ratio CC50/EC50 [3]
CCOC(=O)C1=C(CN2CCOC[C@H]2C(=O)O)NC(c2nccs2)=N[C@H]1c1ccc(F)cc1C	8.52	–	> 100000	>33333
COC(=O)C1=C(CN2CCOC(C(=O)O)C2)NC(c2nccs2)=N[C@H]1c1ccc(F)cc1Cl (some centres undefined)	6.48	> 592	> 100000	>300
COC(=O)C1=C(CN2CCOC[C@H]2C(=O)O)NC(c2nccs2)=N[C@H]1c1ccc(F)cc1Br	8.22	–	> 100000	–
COC(=O)C1=C(CN2CCOC[C@H]2C(=O)O)NC(c2nccs2)=N[C@H]1c1ccc(F)c(F)c1Cl	9.00	–	> 100000	>100000
COC(=O)C1=C(CN2CCOC[C@H]2C(=O)OC)NC(c2nccs2)=N[C@H]1c1ccc(F)cc1Cl	8.40	< 1	–	–
CCOC(=O)C1=C(CN2CCOC[C@H]2C(=O)O)NC(c2nccs2)=N[C@H]1c1ccc(F)cc1	7.82	–	62000	4133
CCOC(=O)C1=C(CN2CCOC[C@H]2C(=O)O)NC(c2nccs2)=N[C@H]1c1ccc(F)cc1Br	–	–	72000	–
CCOC(=O)C1=C(CN2CCOC[C@H]2C(=O)O)NC(c2nccs2)=N[C@H]1c1ccc(F)c(F)c1C	9.22	–	97000	–
O=C(OCC(F)(F)F)C1=C(CN2CCOC[C@H]2C(=O)O)NC(c2nccs2)=N[C@H]1c1ccc(F)cc1Cl	7.89	–	27000	2077
COC(=O)C1=C(CN2CCOCC2CO)NC(c2nccs2)=N[C@H]1c1ccc(F)cc1Cl (some centres undefined)	8.30	475 (≈ 988 µM)	74000	14800
COC(=O)C1=C(CN2CCOC[C@H]2C(=O)O)NC(c2nccs2)=N[C@H]1c1cccc(F)c1Cl	8.40	–	> 100000	>25000
COC(=O)C1=C(CN2CCOC[C@H]2C(=O)O)NC(c2ncoc2C)=N[C@H]1c1ccc(F)cc1Cl	7.85	–	> 100000	>7143
COC(=O)C1=C(CN2CCO[C@H](C(C)C)[C@H]2C(=O)O)NC(c2nccs2)=N[C@H]1c1ccc(F)cc1Cl	8.30	–	81000	16200
CCOC(=O)C1=C(CN2CCOC[C@H]2C(=O)O)NC(c2nccs2)=N[C@H]1c1ccc(F)c(F)c1Br	9.15	–	51000	72857
COC(=O)C1=C(CN2CCOC[C@H]2C(=O)O)NC(c2nccs2)=N[C@H]1c1ccc(F)cc1C1CC1	< 7.00	–	> 100000	–
CCOC(=O)C1=C(CN2CCOC[C@H]2C(=O)O)NC(c2nccs2)=N[C@H]1c1ccc(F)c(F)c1Cl	9.22	–	29000	48333
COC(=O)C1=C(CN2CCOC[C@H]2C(=O)O)NC(c2nccs2)=N[C@H]1c1ccc(C)cc1Cl	7.96	–	> 100000	>9091
CCOC(=O)C1=C(CN2CCOC[C@H]2C(=O)O)NC(c2nccs2)=N[C@H]1c1cccc(F)c1Br	9.15	–	95000	–
COC(=O)C1=C(CN2CCOC[C@@]2(C)C(=O)O)NC(c2nccs2)=N[C@H]1c1ccc(F)cc1Cl	7.70	600 (≈ 1180 µM)	> 100000	–
CCOC(=O)C1=C(CN2CCOC[C@H]2C(=O)O)NC(c2nccs2)=N[C@H]1c1ccc(F)cc1F	7.85	–	> 100000	>7143
CCOC(=O)C1=C(CN2CCOC[C@H]2C(=O)O)NC(c2nccs2)=N[C@H]1c1ccccc1Cl	7.85	–	> 100000	>7143
COC(=O)C1=C(CN2CCOC[C@H]2C(=O)O)NC(c2nccs2)=N[C@H]1c1ccc(F)cc1C	8.10	–	> 100000	12500
CC(C)OC(=O)C1=C(CN2CCOC[C@H]2C(=O)O)NC(c2nccs2)=N[C@H]1c1ccc(F)cc1Cl	7.77	–	72000	4235
CCOC(=O)C1=C(CN2CCOC[C@H]2C(=O)O)NC(c2nccs2)=N[C@H]1c1ccc(OC)cc1	< 7.00	–	–	–
COC(=O)C1=C(CN2CCOC[C@@H]2C(=O)O)NC(c2nccs2)=N[C@H]1c1ccc(F)cc1Cl	7.10	–	> 100000	>1266
COC(=O)C1=C(CN2CCOC[C@H]2C(=O)O)NC(c2nc(C)cs2)=N[C@H]1c1ccc(F)cc1Cl	8.15	–	> 100000	>14826

Further lines, with some results ahead:

pEC50 [1]	solubility [4] [µg/mL]	SMILES	CC50 at 120 h [2] [nM]	Ratio CC50/EC50 [3]
< 6.00	–	CC1=C(C(=O)O)C(c2ccc(F)cc2Cl)N=C(c2nccs2)N1 (centres undefined)	–	–
< 6.00	–	COC(=O)C1=C(CN2CCOC[C@H]2C(=O)O)NC(c2ncccn2)=N[C@H]1c1ccc(F)cc1Cl	> 100000	–
8.10	–	COC(=O)C1=C(CN2CCOC[C@H]2C(=O)O)NC(c2ncc(F)cc2F)=N[C@H]1c1ccc(F)cc1Cl	23000	2875
< 6.00	–	COC(=O)C1=C(CN2CCN(C(C)=O)C[C@H]2C(=O)O)NC(c2nccs2)=N[C@H]1c1ccc(F)cc1Cl	–	–
< 6.00	–	COC(=O)C1=C(C)NC(c2nc(C(=O)O)cs2)=NC1c1ccc(F)cc1Cl (centres undefined)	–	–
< 6.00	–	CCNC(=O)C1=C(CN2CCOC[C@H]2C(=O)O)NC(c2nccs2)=N[C@H]1c1ccc(F)cc1Cl	–	–
< 7.00	–	CCOC(=O)C1=C(CN2CCOC[C@H]2C(=O)O)NC(c2nccs2)=N[C@H]1c1cccc(Cl)c1Cl	–	–
< 6.00	–	COC(=O)C1=C(C)NC(c2nccs2)=NC1c1cccc(C(=O)O)c1 (centres undefined)	–	–
7.66	–	COC(=O)C1=C(CN2CCOC[C@H]2C(=O)O)NC(c2nc(C3CC3)cs2)=N[C@H]1c1ccc(F)cc1Cl	–	–
< 6.00	–	COC(=O)C1=C(CN2CCOC[C@H]2C(=O)O)NC(c2ncco2)=N[C@H]1c1ccc(F)cc1Cl	> 100000	–
< 6.00	–	N#CC1=C(CN2CCOC[C@H]2C(=O)O)NC(c2nccs2)=N[C@H]1c1ccc(F)cc1Cl	–	–
7.42	584 (≈ 1140 µM)	COC(=O)C1=C(CN2CCSCC2C(=O)O)NC(c2nccs2)=N[C@H]1c1ccc(F)cc1Cl (single isomer, unassigned)	60000	1579
6.82	> 697	COC(=O)C1=C(CN2CCOC[C@H]2CCC(=O)O)NC(c2nccs2)=N[C@H]1c1ccc(F)cc1Cl	> 100000	>667
< 6.00	–	COC(=O)C1=C(CN2CCNC[C@H]2C(=O)O)NC(c2nccs2)=N[C@H]1c1ccc(F)cc1Cl	–	–
9.00	–	COC(=O)C1=C(CN2CCOC[C@H]2C(=O)O)NC(c2nccs2)=N[C@H]1c1ccc(F)c(F)c1Br	80000	80000
8.52	–	CCOC(=O)C1=C(CN2CCOC[C@H]2C(=O)O)NC(c2nccs2)=N[C@H]1c1ccc(C)cc1Cl	> 100000	>33333

pEC50 [1]	solubility [4] [µg/mL]	SMILES	CC50 at 120 h [2] [nM]	Ratio CC50/EC50 [3]
< 6.00	–	COC(=O)C1=C(CN2CCCC[C@H]2C(=O)O)NC(c2nccs2)=N[C@H]1c1ccc(F)cc1Cl	–	–
7.10	16 (≈ 43.7 µM)	COC(=O)C1=C(C)NC(c2nccs2)=N[C@H]1c1ccc(F)cc1Cl	83000	1038
8.52	–	CCOC(=O)C1=C(CN2CCOC[C@H]2C(=O)O)NC(c2nccs2)=N[C@H]1c1ccc(Br)cc1Cl	31000	–
7.92	–	CCCOC(=O)C1=C(CN2CCOC[C@H]2C(=O)O)NC(c2nccs2)=N[C@H]1c1ccc(F)cc1Cl	> 100000	>8333
8.52	205 (≈ 415 µM)	COC(=O)C1=C(CN2CCOC[C@H]2C(N)=O)NC(c2nccs2)=N[C@H]1c1ccc(F)cc1Cl	> 100000	>33333
7.10 to 7.30	–	COC(=O)C1=C(C)NC(c2ncc(F)cc2F)=N[C@H]1c1ccc(F)cc1Cl	–	–
< 7.00	–	CC(C)(C)OC(=O)C1=C(CN2CCOC[C@H]2C(=O)O)NC(c2nccs2)=N[C@H]1c1ccc(F)cc1Cl	41000	–
< 7.00	–	COC(=O)C1=C(CN2CCOC[C@H]2C(=O)O)NC(c2nccs2)=N[C@H]1c1ccc(F)cc1C(F)(F)F	> 100000	–
< 7.00	–	COC(=O)C1=C(CN2CCOC[C@H]2C(=O)O)NC(c2nccs2)=N[C@H]1c1ccc(C(F)(F)F)cc1Cl	50000	431
< 7.00	–	CCOC(=O)C1=C(CN2CCOC[C@H]2C(=O)O)NC(c2nccs2)=N[C@H]1c1cccc(C#N)c1Cl	–	–
7.38	–	COC(=O)C1=C(CN2CCOC[C@H]2C(=O)O)NC(c2nccn2C)=N[C@H]1c1ccc(F)cc1Cl	82000	1952
< 7.00	–	CCOC(=O)C1=C(CN2CCOC[C@H]2C(=O)O)NC(c2nccs2)=N[C@H]1c1ccc(C#N)cc1	–	–
6.22	> 638	COC(=O)C1=C(CN2CCOC[C@H]2CC(=O)O)NC(c2nccs2)=N[C@H]1c1ccc(F)cc1Cl	> 100000	>167
8.40	48 (≈ 86 µM)	COC(=O)C1=C(CN2CCOC[C@H]2CNS(C)(=O)=O)NC(c2nccs2)=N[C@H]1c1ccc(F)cc1Cl	88000	22000
6.72	–	COCCOC(=O)C1=C(CN2CCOC[C@H]2C(=O)O)NC(c2nccs2)=N[C@H]1c1ccc(F)cc1Cl	> 100000	>526
